The values below come from ChEMBL document CHEMBL1138411, “Design, synthesis, and biological evaluation of 1,3-dioxoisoindoline-5-carboxamide derivatives as T-type calcium channel blockers” (Bioorg Med Chem Lett, 2007).

Series [1] in a line: Cytotoxicity against HEK293 cells by MTT assay. The note with it: human. The series is classed as cell-based. The method in brief: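 MTT viability read-out. Negative control was 0.1% DMSO and positive control was H2O2.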
The species named for another series is Homo sapiens. The series can be described thus: Selectivity index, ratio of IC50 for N-type calcium channel to IC50 for T-type calcium channel Cav3.1.
The nature of series [2]: Inhibition of N-type calcium channel activity. Set-up: species or system Homo sapiens.
Series [3] has as its target Voltage-dependent T-type calcium channel subunit alpha-1G (Homo sapiens, UniProt O43497). The series can be described thus: Inhibition of T-type calcium channel Cav3.1 expressed in HEK293 cells co-expressing alpha1G subunit and Kir2.1 potassium channel by patch-clamp assay. The series is classed as cell-based. In short, it runs like this:
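Cells were HEK293 stably co-expressing Cav3.1 (α1G) and Kir2.1. Single-cell patch-clamp recording measured % inhibition of Ca2+ current at set compound concentrations, giving IC50 values. This was a secondary screen of compounds selected from a primary FDSS6000 fluorescence high-throughput assay.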

pIC50: −log10 of the molar value. Some results are limits rather than exact numbers.

Sequence of Voltage-dependent T-type calcium channel subunit alpha-1G (O43497 whole entry): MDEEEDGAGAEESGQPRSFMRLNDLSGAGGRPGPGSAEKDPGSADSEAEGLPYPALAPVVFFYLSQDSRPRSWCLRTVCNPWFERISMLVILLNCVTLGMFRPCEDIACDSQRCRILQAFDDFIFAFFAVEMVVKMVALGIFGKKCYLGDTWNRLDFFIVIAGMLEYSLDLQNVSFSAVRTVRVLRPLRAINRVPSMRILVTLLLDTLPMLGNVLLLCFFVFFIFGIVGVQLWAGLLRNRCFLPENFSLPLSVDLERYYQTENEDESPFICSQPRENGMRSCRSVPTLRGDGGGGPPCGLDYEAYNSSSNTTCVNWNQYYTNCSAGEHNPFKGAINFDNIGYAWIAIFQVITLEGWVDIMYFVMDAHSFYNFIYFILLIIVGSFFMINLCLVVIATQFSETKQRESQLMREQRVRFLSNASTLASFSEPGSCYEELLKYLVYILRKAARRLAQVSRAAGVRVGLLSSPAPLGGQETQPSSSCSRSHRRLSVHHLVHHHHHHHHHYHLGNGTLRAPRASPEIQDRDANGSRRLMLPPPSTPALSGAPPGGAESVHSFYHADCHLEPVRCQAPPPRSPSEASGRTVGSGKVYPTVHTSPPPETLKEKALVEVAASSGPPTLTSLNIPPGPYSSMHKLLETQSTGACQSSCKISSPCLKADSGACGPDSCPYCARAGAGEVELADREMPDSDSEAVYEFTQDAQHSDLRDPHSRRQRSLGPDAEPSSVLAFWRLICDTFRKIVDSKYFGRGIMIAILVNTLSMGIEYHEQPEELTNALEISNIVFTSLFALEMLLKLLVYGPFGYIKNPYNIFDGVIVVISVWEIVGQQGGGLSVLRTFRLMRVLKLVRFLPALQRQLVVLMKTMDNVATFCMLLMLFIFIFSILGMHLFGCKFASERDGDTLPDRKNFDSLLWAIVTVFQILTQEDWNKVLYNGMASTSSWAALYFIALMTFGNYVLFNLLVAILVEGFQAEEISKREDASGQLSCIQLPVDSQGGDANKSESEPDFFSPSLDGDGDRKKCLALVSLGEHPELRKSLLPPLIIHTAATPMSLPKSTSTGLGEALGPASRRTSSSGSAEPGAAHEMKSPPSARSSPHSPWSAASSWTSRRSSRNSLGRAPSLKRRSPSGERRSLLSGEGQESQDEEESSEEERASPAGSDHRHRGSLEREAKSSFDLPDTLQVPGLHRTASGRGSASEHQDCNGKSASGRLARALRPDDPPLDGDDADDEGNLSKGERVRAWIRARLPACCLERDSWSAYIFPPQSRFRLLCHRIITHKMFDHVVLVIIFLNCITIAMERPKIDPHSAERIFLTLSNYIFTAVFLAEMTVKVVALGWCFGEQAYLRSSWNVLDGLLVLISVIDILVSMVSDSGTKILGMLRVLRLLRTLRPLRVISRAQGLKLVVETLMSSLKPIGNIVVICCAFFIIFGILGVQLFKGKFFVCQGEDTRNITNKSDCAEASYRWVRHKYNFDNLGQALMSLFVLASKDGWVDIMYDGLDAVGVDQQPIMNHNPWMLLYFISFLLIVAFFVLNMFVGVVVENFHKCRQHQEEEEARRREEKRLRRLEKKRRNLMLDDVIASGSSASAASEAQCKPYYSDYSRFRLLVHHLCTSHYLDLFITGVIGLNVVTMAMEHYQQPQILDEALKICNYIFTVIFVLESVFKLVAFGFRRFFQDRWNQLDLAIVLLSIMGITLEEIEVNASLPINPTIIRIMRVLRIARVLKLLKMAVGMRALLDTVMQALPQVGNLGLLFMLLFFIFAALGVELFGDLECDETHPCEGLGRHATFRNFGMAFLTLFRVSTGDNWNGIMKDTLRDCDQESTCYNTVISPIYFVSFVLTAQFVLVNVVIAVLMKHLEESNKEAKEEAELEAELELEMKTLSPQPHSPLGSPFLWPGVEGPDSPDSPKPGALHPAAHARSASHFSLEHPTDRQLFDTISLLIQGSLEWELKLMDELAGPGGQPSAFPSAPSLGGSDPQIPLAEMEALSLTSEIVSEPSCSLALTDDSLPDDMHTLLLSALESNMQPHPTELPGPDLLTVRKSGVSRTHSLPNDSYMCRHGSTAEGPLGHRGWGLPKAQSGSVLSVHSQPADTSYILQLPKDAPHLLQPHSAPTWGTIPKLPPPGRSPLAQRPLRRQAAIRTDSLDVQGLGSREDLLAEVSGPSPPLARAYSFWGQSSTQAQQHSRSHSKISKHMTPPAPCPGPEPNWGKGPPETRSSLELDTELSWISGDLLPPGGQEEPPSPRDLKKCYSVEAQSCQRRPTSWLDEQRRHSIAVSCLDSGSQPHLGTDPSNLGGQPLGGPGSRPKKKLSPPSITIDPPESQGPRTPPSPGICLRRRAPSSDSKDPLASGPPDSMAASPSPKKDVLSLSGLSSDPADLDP

For `O=C(NCCN1CCCCC1)c1ccc2c(c1)C(=O)N(Cc1ccc(Cl)cc1)C2=O`, the CC50 in series [1] was more than 100 µM. Besides, the Ratio IC50 in the series filed under Homo sapiens was found to be 35. Further, the negative logarithm of the IC50 (pIC50) in series [2] was 4.48. On to `O=C(NCCN1CCCCC1)c1ccc2c(c1)C(=O)N(Cc1ccccc1)C2=O`, for which, in series [3], the negative logarithm of the IC50 (pIC50) is 4.64. `COc1cccc(CN2C(=O)c3ccc(C(=O)NCCN4CCCCC4)cc3C2=O)c1`: the negative-log IC50 (pIC50) in series [3] is 4.85. Same read-out and setting: in the case of `O=C(NCCN1CCCCC1)c1ccc2c(c1)C(=O)N(Cc1ccc(F)cc1)C2=O` it was 5.05. As to `CC1CCCCN1CCCNC(=O)c1ccc2c(c1)C(=O)N(Cc1ccc(Cl)cc1)C2=O` (stereo unspecified), in series [1], the cytotoxic concentration (CC50) was more than 100 µM. For the same compound, the Ratio IC50 in the series listed under Homo sapiens was 59. The pIC50 in series [2] is 4.26. For `O=C(NCCN1CCCCC1)c1ccc2c(c1)C(=O)N(Cc1ccccc1F)C2=O`, the negative-log IC50 (pIC50) in series [3] was 4.83.

As to `COc1ccc(CN2C(=O)c3ccc(C(=O)NCCN4CCCCC4)cc3C2=O)cc1`, the negative logarithm of the IC50 (pIC50) in series [3] is 5.28. As for `O=C(NCCN1CCCCC1)c1ccc2c(c1)C(=O)N(Cc1ccccc1Cl)C2=O`, the pIC50 in series [3] was 5.24.

Take `O=C(NCCCN1CCCC1)c1ccc2c(c1)C(=O)N(Cc1ccc(Cl)cc1)C2=O`: the pIC50 in series [3] was 5.79. With `Cc1ccc(CN2C(=O)c3ccc(C(=O)NCCN4CCCCC4)cc3C2=O)cc1`, in series [3], the pIC50 is 5.24. In the case of `O=C(NCCN1CCCCC1)c1ccc2c(c1)C(=O)N(Cc1cccc(Cl)c1)C2=O`, the negative logarithm of the IC50 (pIC50) in series [3] is 5.39.

As for `Cc1ccc(CN2C(=O)c3ccc(C(=O)NCCCN4CCCCC4C)cc3C2=O)cc1` (stereo unspecified), the pIC50 in series [3] is 5.45.
